Compound activity from PubChem.
Shown are actives, neighbours in structure and some others; about 3.5% of the full set was active somewhere.
ABCB1 inh: ABCB1 efflux pump inhibitors, primary screen, cell-based, multiplex, flow cytometry, ABCG2 counter-screen; CCRF-Adr cells, JC-1 efflux; inhibition, % at 6.6 µM; 190,000 tested, 0.067% active; in the data active means inhibition above about 40%;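 further: 0% = vehicle and 100% = reference inhibitor; higher value means more JC-1 retained so stronger ABCB1 efflux block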
Target sequence (P08183 whole entry, looked up): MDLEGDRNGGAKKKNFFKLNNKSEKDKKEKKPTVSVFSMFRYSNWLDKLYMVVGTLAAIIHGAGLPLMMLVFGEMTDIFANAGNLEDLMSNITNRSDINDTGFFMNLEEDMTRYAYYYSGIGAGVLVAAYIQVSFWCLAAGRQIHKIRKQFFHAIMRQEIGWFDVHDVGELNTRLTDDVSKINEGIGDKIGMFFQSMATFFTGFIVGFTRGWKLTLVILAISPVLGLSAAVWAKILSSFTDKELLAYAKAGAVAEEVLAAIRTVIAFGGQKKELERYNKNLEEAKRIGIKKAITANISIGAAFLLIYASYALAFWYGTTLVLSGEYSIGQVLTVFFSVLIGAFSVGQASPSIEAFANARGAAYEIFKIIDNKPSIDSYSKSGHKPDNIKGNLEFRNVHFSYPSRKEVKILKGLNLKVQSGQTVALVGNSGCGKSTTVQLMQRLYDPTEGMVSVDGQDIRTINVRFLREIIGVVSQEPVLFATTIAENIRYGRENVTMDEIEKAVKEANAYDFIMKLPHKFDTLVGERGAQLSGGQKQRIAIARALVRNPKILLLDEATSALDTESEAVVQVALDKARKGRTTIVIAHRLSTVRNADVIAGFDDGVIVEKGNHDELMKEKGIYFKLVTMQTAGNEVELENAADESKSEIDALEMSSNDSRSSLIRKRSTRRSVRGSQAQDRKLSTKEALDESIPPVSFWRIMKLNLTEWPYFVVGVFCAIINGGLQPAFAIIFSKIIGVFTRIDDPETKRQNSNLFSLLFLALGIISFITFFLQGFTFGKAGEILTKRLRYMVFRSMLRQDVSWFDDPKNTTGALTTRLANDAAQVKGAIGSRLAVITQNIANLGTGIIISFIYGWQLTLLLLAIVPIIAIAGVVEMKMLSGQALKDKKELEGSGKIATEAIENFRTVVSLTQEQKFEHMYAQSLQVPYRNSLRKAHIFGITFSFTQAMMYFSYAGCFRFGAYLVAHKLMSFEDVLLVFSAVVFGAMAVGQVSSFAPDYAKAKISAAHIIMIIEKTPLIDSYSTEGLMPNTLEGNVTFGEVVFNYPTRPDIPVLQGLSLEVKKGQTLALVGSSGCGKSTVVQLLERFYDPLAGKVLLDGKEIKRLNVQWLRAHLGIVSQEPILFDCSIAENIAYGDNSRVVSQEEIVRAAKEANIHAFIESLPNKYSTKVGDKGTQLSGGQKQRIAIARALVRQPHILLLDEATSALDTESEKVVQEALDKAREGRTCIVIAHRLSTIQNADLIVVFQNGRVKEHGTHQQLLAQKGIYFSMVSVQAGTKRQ
MEKK3 PB1 HTS: modulators of MEKK3-MEK5 PB1 binding, primary screen, biochemical, wildtype MEKK3, multiplex bead flow cytometry, Alexa488-MEK5; bead-based flow cytometry, Alexa488-MEK5 binding to MEKK3; actives lie on both sides; 0 = blocked by unlabeled MEK5, 100 = vehicle; Mitogen-activated protein kinase kinase kinase 3 (Homo sapiens), Q99759; binding response (% of control), % at 10 µM; 290,000 tested, 1.4% active; AID 1529, 2009;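 active means binding response more than 3 SD above or below the average of its plate-row segment, actives on both sides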;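 further: Alexa488 bead fluorescence after subtracting the streptavidin-only scavenger bead signal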
WT yeast gro inh: growth inhibition of WT strain, primary screen, mitochondrial fusion inhibitor project, WT and mutant strains, chemical genetic. mitochondrial fusion phenotypic screen. inhibition, % at 10 µM. 190,000 tested, 2.1% active. AID 1362, 2008; in the data active means inhibition above about 58%; tested in S. cerevisiae
ABCG2 block: ABCG2 efflux pump inhibitors, primary screen, multiplex with ABCB1, IgMXP3 cells, flow cytometry. Broad substrate specificity ATP-binding cassette transporter ABCG2 (Homo sapiens), Q9UNQ0. 190,000 tested, 0.1% active. inhibition, % at 6.6 µM. JC-1 efflux;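 active means inhibition above 80%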;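 further: 0% = DMSO and 100% = nicardipine control wells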
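Assay system – ABCG2 IgMXP3 and barcoded ABCB1 CCRF-Adr cell mix · Input – 3 million cells/mL in well · Reagent – JC-1 fluorescent substrate · Compound – single test compound dose, 6.6 µM final · Timing – 10 min exposure at 25 °C with rotation, no wash · Detection – flow cytometry of retained JC-1 fluorescence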
MEKK2 mut-MEK5: MEK5 binding signal on mutant MEKK2 PB1, primary screen, biochemical, multiplex bead flow cytometry, Alexa488-MEK5. Alexa488-MEK5 binding to MEKK2 mutant. percent response, % at 10 µM. 290,000 tested, 0.35% active. AID 1530, 2009; in the data active means percent response above about 24%, passing the limit was not always enough
MEKK2 WT-MEK5: modulators of MEK5 binding to wildtype MEKK2, primary screen, biochemical, multiplex bead flow cytometry, Alexa488-MEK5; 290,000 tested, 1.1% active; binding response (% of control), % at 10 µM; Alexa488-MEK5 binding to MEKK2 WT; actives lie on both sides; Mitogen-activated protein kinase kinase kinase 2 (Homo sapiens), Q9Y2U5; in the data active means binding response below about 67% or above about 130%
MEKK2wt confirm: modulators of MEK5 binding to wildtype MEKK2, confirmation, biochemical, single concentration, multiplex bead flow cytometry; shares compounds with MEKK3 PB1 HTS; Alexa488-MEK5 binding to MEKK2 WT; actives lie on both sides; binding response (% of control), % at 10 µM; 5,900 tested, 2.4% active; in the data active means binding response below about 16% or above about 210%; inactive means in between
MEKK2mut confirm: mutant MEKK2 PB1-MEK5 binding signal retest – biochemical, single concentration, multiplex bead flow cytometry, confirmation. 5,900 tested, 2% active. shares compounds with MEKK3 PB1 HTS. AID 1893, 2009. percent response, % at 10 µM. Alexa488-MEK5 binding to MEKK2 mutant; in the data active means percent response mostly above about 71%, no sharp cut-off; inactive means mostly below about 38%;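 further: higher means compound restores mutant binding toward wildtype level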
MEKK3 confirm: MEKK3 wild-type PB1 binding to MEK5, inhibitors, confirmation, biochemical, bead multiplex flow cytometry, single concentration, wildtype. shares compounds with MEKK3 PB1 HTS. Alexa488-MEK5 binding to MEKK3; active compounds read low. binding response (% of control), % at 10 µM. 5,900 tested, 1.8% active;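 active means binding response below 72% of control, or above a set upper limit, though filed actives all read lower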;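 further: 100% = DMSO only wells and 0% = binding blocked by excess unlabeled MEK5; lower values mean stronger disruption of MEK5 binding to MEKK3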
* hit, by the source's call; . = not tested or not shown; [ ] = remark or other dose.

SMILES | ABCB1 inh | MEKK3 PB1 HTS | WT yeast gro inh | ABCG2 block | MEKK2 mut-MEK5 | MEKK2 WT-MEK5 | MEKK2wt confirm | MEKK2mut confirm | MEKK3 confirm
CC(C)c1ccc(N2CC(C)(C)C2=O)cc1 | 3.6 | 100.0 | -8.1 | -2.4 | -11.0 | 91.0 | . | . | .
COc1ccc(C)cc1NC(=O)CCNC(=O)Cn1cnc2ccccc2c1=O | . | 99.0 | . | . | 3.0 | 98.0 | . | . | .
Cc1cc(NC(=O)CCC(=O)N(Cc2ccc(F)cc2)C(C(=O)NC2CCCC2)c2ccco2)no1 (stereo not drawn) | . | 100.0 | . | . | 8.0 | 104.0 | . | . | .
COCCCn1c(SCC(=O)Nc2ccc(C(C)=O)cc2)nc2ccccc2c1=O | 2.3 | 39.0*[inhibitor] | 15.0 | 6.9 | -19.0 | 48.0 | 105.0 | 3.0 | 102.0
CCc1ccc(C(=O)CN2C(=O)NC(C)(CCc3ccccc3)C2=O)cc1 (stereo not drawn) | 0.9 | 104.0 | 12.0 | 1.3 | 0.0 | 95.0 | . | . | .
COc1ccc(C(=NNc2ccccc2C(=O)O)c2ccc(OC)cc2)cc1 | 0.1 | 150.0* | 81.5* | 7.9 | 0.0 | 99.0 | 94.0 | 4.0 | 101.0
Cc1cc(C)nc(N/N=C/c2sccc2C)n1 | 0.2 | 102.0 | 17.0 | 8.7 | 5.0 | 102.0 | . | . | .
CC1CCCCC1NC(=O)CO/N=C/c1ccccc1OC(F)F (stereo not drawn) | 0.4 | 71.0*[inhibitor] | -3.6 | 4.1 | -2.0 | 94.0 | 104.0 | 3.0 | 106.0
Cc1ccc(C)c(C2=CSC3=NS(=O)(=O)CCN23)c1 | 1.2 | 2.0*[inhibitor] | -15.5 | 10.0 | -21.0 | 3.0*[inhibitor] | 95.0 | -6.0 | 98.0
CCCC[C@@H](CN[C@H](C)CNC)NCC1CCC(C(C)(C)C)CC1 (stereo partly drawn) | . | 108.0 | . | . | 2.0 | 131.0 | . | . | .
CN1CCc2c(sc(NC(=O)c3ccc4ccccc4c3)c2C(N)=O)C1 | . | 106.0 | . | . | 19.0 | 135.0* | 151.0 | 23.0 | 108.0
CN1CCN(CC/C=C2/c3ccccc3Sc3ccc(S(=O)(=O)N(C)C)cc32)CC1 | . | 78.0 | 18.9 | -0.1 | 19.0 | 143.0* | 127.0 | 10.0 | 101.0
O=C(NCc1ccccc1)N1CCC(n2cnc3cc(F)ccc32)CC1 | 1.1 | 98.0 | 8.9 | 3.7 | -1.0 | 100.0 | . | . | .
CCN(c1cccc(C)c1)S(=O)(=O)c1ccc2c(c1)CCN2C(C)=O | 1.2 | 1.0*[inhibitor] | -30.9 | 25.5 | -10.0 | -1.0*[inhibitor] | 101.0 | -4.0 | 103.0
CC(=O)Nc1ccc(C(=O)OCCc2ccccc2)cc1 | . | 107.0 | . | . | -2.0 | 104.0 | . | . | .
Clc1ccc(SCCn2ccnc2)cc1 | 0.4 | 70.0*[inhibitor] | 4.8 | 2.7 | -12.0 | 84.0 | 96.0 | 4.0 | 98.0
Cc1cccn2c(=O)c3cc(C#N)c(=NC(=O)c4ccncc4)n(CCCOC(C)C)c3nc12 | 0.8 | 97.0 | 1.2 | 1.9 | -3.0 | 96.0 | . | . | .
O=C(COc1cccnc1[N+](=O)[O-])N1CCN(S(=O)(=O)c2ccccc2)CC1 | 0.9 | 145.0* | 7.4 | 16.2 | 1.0 | 109.0 | 105.0 | 6.0 | 102.0
FC(F)(F)c1cc(-c2ccco2)nc(N2CCN(c3ccccc3)CC2)n1 | 0.8 | 87.0 | 27.2 | 4.1 | -1.0 | 89.0 | . | . | .
CCc1ccc(Nc2n[n+](-c3ccccc3)c(-c3ccc(SC)cc3)s2)cc1 | . | 108.0 | . | . | 35.0* | 195.0* | 180.0 | 53.0 | 108.0
Cn1c(N)c(C(=O)CSc2nnc(-c3ccccc3F)n2N)c(=O)n(C)c1=O | . | 47.0*[inhibitor] | . | . | -19.0 | 56.0 | 101.0 | 3.0 | 104.0
COc1ccc(-c2nc(CN3CCC(C(=O)N4CCOCC4)CC3)c(C)o2)cc1C | . | 99.0 | . | . | 5.0 | 101.0 | . | . | .
Nc1nc2ccccc2n1C(=O)c1ccc(F)cc1 | 0.4 | 98.0 | 15.9 | 6.5 | -8.0 | 96.0 | . | . | .
O=C(OCc1cc2ccccc2[nH]c1=O)C1CCCCC1 | 1.7 | 100.0 | -0.7 | 4.6 | 4.0 | 100.0 | . | . | .
CC1(C)Cc2c(c(N3CCOCC3)nc3sc(-c4ccc(C(=O)O)o4)c(N)c23)CO1 | -1.0 | 80.0 | -8.4 | -2.3 | 62.0* | -5.0* | 89.0 | -2.0 | 93.0
SMILES | ABCB1 inh | MEKK3 PB1 HTS | WT yeast gro inh | ABCG2 block | MEKK2 mut-MEK5 | MEKK2 WT-MEK5 | MEKK2wt confirm | MEKK2mut confirm | MEKK3 confirm
CC(C)C(=O)Nc1cccc(-c2csc(-c3ccccc3)n2)c1 | 1.2 | 139.0* | 14.1 | 19.5 | 0.0 | 110.0 | 95.0 | -1.0 | 103.0
O=S(=O)(c1ccc(F)cc1)n1ccc(-c2cccc(OCc3c(F)cccc3Cl)c2)n1 | 0.0 | 2.0*[inhibitor] | 7.0 | -0.5 | -17.0 | 2.0*[inhibitor] | 95.0 | -8.0 | 97.0
COc1ccc(N/C=C\C(=O)c2ccc3c(c2)OCO3)cc1 | 0.5 | 1.0*[inhibitor] | -10.3 | 3.5 | -9.0 | -1.0*[inhibitor] | 99.0 | 0.0 | 106.0
CN(C)CCN(C(=O)c1ccc(S(=O)(=O)N2CCCC2)cc1)c1nc2ccc(Br)cc2s1 | . | 107.0 | . | . | 18.0 | 138.0* | 177.0 | 50.0 | 109.0
Nc1c(C(=O)O)ccc2c1C(=O)c1ccccc1C2=O | -0.1 | 79.0 | 23.2 | 5.5 | -6.0 | 83.0 | . | . | .
CCOC(=O)N1CCN(S(=O)(=O)c2ccc(C(=O)N(CCCN(C)C)c3nc4ccc(Cl)cc4s3)cc2)CC1 | . | 108.0 | . | . | 30.0* | 153.0* | 132.0 | 15.0 | 103.0
N#Cc1cccn1-c1nccc(-c2cccs2)n1 | 0.5 | 149.0* | 15.9 | 12.7 | 7.0 | 131.0 | 93.0 | -6.0 | 91.0
Cc1onc(-c2ccccc2Cl)c1C(=O)N1CCN(c2ccc(F)cc2)CC1 | . | 100.0 | . | . | 2.0 | 99.0 | . | . | .
O=C(c1cc(-c2ccc(Cl)cc2)n(-c2cc(Cl)ccc2Cl)n1)N1CCOCC1 | 3.8 | 98.0 | 42.7 | 21.7 | 1.0 | 102.0 | . | . | .
CC12CCC(=O)N1C(C(=O)NCCc1ccc(S(N)(=O)=O)cc1)CS2 (stereo not drawn) | . | 93.0 | . | . | -6.0 | 97.0 | . | . | .
CCCC1=NN(C(=O)CCc2ccccc2O)C(O)(C(F)(F)F)C1 (stereo not drawn) | 0.8 | 138.0* | 15.4 | 17.0 | 3.0 | 107.0 | 97.0 | 3.0 | 100.0
